Results reported in ChEMBL document CHEMBL5344479, “N-Arylsulfonamide-based adenosine analogues to target RNA cap N7-methyltransferase nsp14 of SARS-CoV-2” (RSC Med Chem, 2024).

Legend:
[1] = molecular target: Replicase polyprotein 1ab (Severe acute respiratory syndrome coronavirus 2, UniProt P0DTD1); test: (§1) Inhibition of N-terminal hexa-histidine tagged recombinant SARS-CoV-2 nsp14 RNA cap N7-methyltransferase activity expressed in Escherichia coli C2566 using GpppAC4 synthetic RNA and [3H]-SAM as substrate incubated for 30 mins by filter binding assay based liquid scintillation counter analysis
[2] = molecular target: Replicase polyprotein 1ab (Severe acute respiratory syndrome coronavirus 2) (UniProt P0DTD1); test: as §1, with “C2566 assessed as residual enzyme activity” for “C2566”, “substrate at 50 uM” for “substrate”, “analysis relative to control” for “analysis”
Procedure, shortened: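 Recombinant nsp14 (10 nM), purified by cobalt IMAC and size exclusion, was premixed with compound at 50 µM (2.5% final DMSO). Then 0.7 µM GpppAC4 RNA, 1.9 µM SAM and 0.1 µM 3H-SAM were added in 40 mM Tris-HCl pH 8.0, 1 mM DTT, 1 mM MgCl2. After 30 min at 30 °C, reactions were stopped by 10-fold ice-cold water dilution, DEAE-filtered, washed and scintillation-counted.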

| Compound | IC50 [1] | Activity [2] |
| --- | --- | --- |
| Nc1ncnc2c1ncn2[C@@H]1O[C@H](CSCCNS(=O)(=O)c2ccc([N+](=O)[O-])cc2)[C@@H](O)[C@H]1O | 4.7 µM | 9% |
| Cc1ccc(S(=O)(=O)NCCSC[C@H]2O[C@@H](n3cnc4c(N)ncnc43)[C@H](O)[C@@H]2O)cc1 | 2.2 µM | 10% |
| CCN(Cc1cn(C[C@H]2O[C@@H](n3cnc4c(N)ncnc43)[C@H](O)[C@@H]2O)nn1)S(=O)(=O)c1ccc(F)cc1 |  | 93% |
| Nc1ncnc2c1ncn2[C@@H]1O[C@H](CS(=O)(=O)CCNS(=O)(=O)c2ccc(C(F)(F)F)cc2)[C@@H](O)[C@H]1O | 38.4 µM | 37% |
| Nc1ncnc2c1ncn2[C@@H]1O[C@H](Cn2cc(CNS(=O)(=O)c3ccccc3)nn2)[C@@H](O)[C@H]1O |  | 59% |
| Nc1ncnc2c1ncn2[C@@H]1O[C@H](CSCCNS(=O)(=O)c2ccc(Cl)cc2[N+](=O)[O-])[C@@H](O)[C@H]1O | 0.9 µM | 2% |
| Cc1ccc(S(=O)(=O)NCc2cn(C[C@H]3O[C@@H](n4cnc5c(N)ncnc54)[C@H](O)[C@@H]3O)nn2)cc1 |  | 50% |
| COc1ccc(S(=O)(=O)NCc2cn(C[C@H]3O[C@@H](n4cnc5c(N)ncnc54)[C@H](O)[C@@H]3O)nn2)cc1 |  | 63% |
| Nc1ncnc2c1ncn2[C@@H]1O[C@H](CS(=O)(=O)CCNS(=O)(=O)c2ccccc2)[C@@H](O)[C@H]1O | 23.3 µM | 48% |
| Nc1ncnc2c1ncn2[C@@H]1O[C@H](CS(=O)(=O)CCNS(=O)(=O)c2ccc([N+](=O)[O-])cc2)[C@@H](O)[C@H]1O | 27.4 µM | 27% |
| CCN(Cc1cn(C[C@H]2O[C@@H](n3cnc4c(N)ncnc43)[C@H](O)[C@@H]2O)nn1)S(=O)(=O)c1ccc(C)cc1 |  | 59% |
| CCN(CCNS(=O)(=O)c1ccccc1)C[C@H]1O[C@@H](n2cnc3c(N)ncnc32)[C@H](O)[C@@H]1O |  | 87% |
| Nc1ncnc2c1ncn2[C@@H]1O[C@H](CSCCNS(=O)(=O)c2ccccc2[N+](=O)[O-])[C@@H](O)[C@H]1O | 2.04 µM | 0% |
| N#Cc1ccc(S(=O)(=O)NCCSC[C@H]2O[C@@H](n3cnc4c(N)ncnc43)[C@H](O)[C@@H]2O)cc1 | 15.6 µM | 21% |
| CCN(CCNS(=O)(=O)c1ccc(C(F)(F)F)cc1)C[C@H]1O[C@@H](n2cnc3c(N)ncnc32)[C@H](O)[C@@H]1O |  | 83% |
| CCN(Cc1cn(C[C@H]2O[C@@H](n3cnc4c(N)ncnc43)[C@H](O)[C@@H]2O)nn1)S(=O)(=O)c1ccc(Cl)cc1 |  | 69% |

| Compound | IC50 [1] | Activity [2] |
| --- | --- | --- |
| Nc1ncnc2c1ncn2[C@@H]1O[C@H](Cn2cc(CNS(=O)(=O)c3ccc(F)cc3)nn2)[C@@H](O)[C@H]1O |  | 91% |
| CCN(Cc1cn(C[C@H]2O[C@@H](n3cnc4c(N)ncnc43)[C@H](O)[C@@H]2O)nn1)S(=O)(=O)c1ccccc1 |  | 84% |
| CCN(Cc1cn(C[C@H]2O[C@@H](n3cnc4c(N)ncnc43)[C@H](O)[C@@H]2O)nn1)S(=O)(=O)c1ccc(C(F)(F)F)cc1 |  | 47% |
| Nc1ncnc2c1ncn2[C@@H]1O[C@H](Cn2cc(CNS(=O)(=O)c3ccc(Cl)cc3)nn2)[C@@H](O)[C@H]1O |  | 72% |
| Cc1ccc(S(=O)(=O)NCCS(=O)(=O)C[C@H]2O[C@@H](n3cnc4c(N)ncnc43)[C@H](O)[C@@H]2O)cc1 | 49 µM | 38% |
| CCN(CCNS(=O)(=O)c1ccc([N+](=O)[O-])cc1)C[C@H]1O[C@@H](n2cnc3c(N)ncnc32)[C@H](O)[C@@H]1O |  | 57% |
| Nc1ncnc2c1ncn2[C@@H]1O[C@H](Cn2cc(CNS(=O)(=O)c3ccc(C(F)(F)F)cc3)nn2)[C@@H](O)[C@H]1O |  | 81% |
| Nc1ncnc2c1ncn2[C@@H]1O[C@H](CSCCNS(=O)(=O)c2ccccc2)[C@@H](O)[C@H]1O | 4.6 µM | 13% |
| CCN(Cc1cn(C[C@H]2O[C@@H](n3cnc4c(N)ncnc43)[C@H](O)[C@@H]2O)nn1)S(=O)(=O)c1ccc(OC)cc1 |  | 60% |
| Cc1cccc(S(=O)(=O)NCc2cn(C[C@H]3O[C@@H](n4cnc5c(N)ncnc54)[C@H](O)[C@@H]3O)nn2)c1 |  | 82% |
| N#Cc1ccc(S(=O)(=O)NCCS(=O)(=O)C[C@H]2O[C@@H](n3cnc4c(N)ncnc43)[C@H](O)[C@@H]2O)cc1 | 52.4 µM | 42% |
| COc1ccc(S(=O)(=O)NCCSC[C@H]2O[C@@H](n3cnc4c(N)ncnc43)[C@H](O)[C@@H]2O)c([N+](=O)[O-])c1 | 0.9 µM | 0% |
| CCN(CCNS(=O)(=O)c1ccc(C#N)cc1)C[C@H]1O[C@@H](n2cnc3c(N)ncnc32)[C@H](O)[C@@H]1O |  | 67% |
| Nc1ncnc2c1ncn2[C@@H]1O[C@H](CSCCNS(=O)(=O)c2ccc(C(F)(F)F)cc2)[C@@H](O)[C@H]1O | 7.3 µM | 7% |
| CCN(CCNS(=O)(=O)c1ccc(C)cc1)C[C@H]1O[C@@H](n2cnc3c(N)ncnc32)[C@H](O)[C@@H]1O |  | 66% |
